Source: PubChem BioAssay
PostGolgi yeast = phenotypic screen on post-Golgi transport, primary screen | AID 739, 2007 | post-Golgi transport phenotypic cell assay | inhibition, % at 10 µM | 98,000 compounds, 0.9% hits;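 note: yeast cells grown in 1536-well plates; yeast grown about 18 h at 30C before absorbance read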
HIV Rev-RRE inh = HIV-1 Rev-RRE binding inhibitors, primary screen, biochemical, FRET, protein-RNA interaction. Rev peptide-RRE RNA binding. 97,000 compounds, 0.79% hits. P05866. inhibition, % at 8 µM. AID 704, 2007;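 active = inhibition above the screen-wide mean plus 3 SD, cut at about 35% in these data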;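 note: 0% = median DMSO wells and 100% = median Neomycin B control wells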
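assay system = Cy5-tagged RRE RNA duplex with fluorescein-tagged Rev peptide | incubation = 5 + 15 min at 25 °C | also added = labelled Rev peptide | measure = % inhibition of FRET ratio versus controls | benchmarks = DMSO wells as 0% and neomycin B wells as 100% inhibition | measured by = FRET fluorescence readout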
Plk1 PBD FP = Plk1 polo box domain binding inhibitors, primary screen, biochemical, fluorescence polarization; Serine/threonine-protein kinase PLK1 (Homo sapiens), P53350; Plk1 PBD phosphopeptide binding; inhibition, %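 (tested at about 20 µM)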; 97,000 compounds, 0.13% hits; AID 693, 2007; in the data active = inhibition above about 34%, passing the limit was not always enough
PLK1 inh = human PLK1 kinase inhibitors, primary screen, biochemical, TR-FRET; Serine/threonine-protein kinase PLK1 (Homo sapiens), P53350; recombinant PLK1 kinase, TR-FRET peptide phosphorylation; inhibition, % at 10 µM; 97,000 compounds, 0.53% hits; AID 619, 2007;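 active = inhibition of 50% or more in the single-concentration screen; inactive = inhibition below 50%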;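 note: 0% = DMSO max control and 100% = H-89 dihydrochloride min control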
PostGolgi ctrl = growth inhibition of yeast control strain, primary screen, counter-screen for post-Golgi transport modulator project | efflux-deficient yeast background strain, growth absorbance A615, 16 h | inhibition, % at 10 µM | 98,000 compounds, 5% hits
EphB4 antag = EphB4-ephrin-B2 interaction antagonists, primary screen, biochemical, TNYL-RAW peptide probe, fluorescence polarization | 97,000 compounds, 0.15% hits | EphB4 LBD / TNYL-RAW-Alexa532 peptide | inhibition, % at 7 µM | AID 720, 2007;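 active = inhibition above the screen-wide mean inhibition plus 3 SD, cut at about 15% in these data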;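 note: 0% = DMSO wells and 100% = excess unlabeled TNYL-RAW peptide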
* marks the source's active call; other numbers are inactive results. Only some compounds are listed: those with a hit (about 6.4% of all), similar ones and a draw of the others. Cut-off read from the data, not from the text of the source, unless noted: active = inhibition above about 30%; inactive = the rest.

What do the screens show for `Clc1ccc(-c2nnc(NC3=NCCCCC3)o2)cc1`?
PostGolgi yeast: -9; HIV Rev-RRE inh: 4; Plk1 PBD FP: -11; PLK1 inh: 4; PostGolgi ctrl: 30*; EphB4 antag: 4

What do the screens show for `COc1cccc(C(c2sc3ncnn3c2O)N2CCN(C(=O)c3ccco3)CC2)c1` (centres undefined)?
PostGolgi yeast: -5; HIV Rev-RRE inh: 8; Plk1 PBD FP: 6; PLK1 inh: -7; PostGolgi ctrl: 3; EphB4 antag: 4

How did O=C(CSc1ncn(-c2ccccc2)n1)Nc1nc2c(s1)CCCC2 do in these assays?
PostGolgi yeast: -2; HIV Rev-RRE inh: 4; Plk1 PBD FP: -8; PLK1 inh: -3; PostGolgi ctrl: 46*; EphB4 antag: 0

Results for O=c1c(-c2nc3ccccc3s2)cccn1Cc1ccc(Cl)c(Cl)c1 ?
PostGolgi yeast: -10; HIV Rev-RRE inh: 19; Plk1 PBD FP: -35; PLK1 inh: -2; PostGolgi ctrl: 36*; EphB4 antag: 6

What do the screens show for `CCOc1ccccc1N/C=C/C(=O)C(C)(C)C`?
PostGolgi yeast: -18; HIV Rev-RRE inh: 0; Plk1 PBD FP: -11; PLK1 inh: -7; PostGolgi ctrl: 33*; EphB4 antag: 4

Results for CCOC(=O)n1c(=O)n(Cc2ccccc2)c2ccccc21 ?
PostGolgi yeast: 12; HIV Rev-RRE inh: -1; Plk1 PBD FP: -21; PLK1 inh: -7; PostGolgi ctrl: 12; EphB4 antag: 10

What do the screens show for `Cc1ccc(-c2nc3cccnc3o2)cc1NC(=O)COc1ccc(Cl)cc1C`?
PostGolgi yeast: -2; HIV Rev-RRE inh: 11; Plk1 PBD FP: -10; PLK1 inh: -35; PostGolgi ctrl: -5; EphB4 antag: 0

What do the screens show for `S=c1[nH]nc(C23CC4CC(CC(C4)C2)C3)n1Cc1ccco1`?
PostGolgi yeast: 2; HIV Rev-RRE inh: -3; Plk1 PBD FP: -21; PLK1 inh: -10; PostGolgi ctrl: 45*; EphB4 antag: -2

Results for O=C(O)c1ccc2c(c1)C(=O)N(c1cc(C(=O)O)ccc1Br)C2=O ?
PostGolgi yeast: -4; PostGolgi ctrl: 30*

Results for C=CCOc1c2ccc(C(=O)NCCc3ccc(C)cc3)cc2nn1C ?
PostGolgi yeast: -3; HIV Rev-RRE inh: 2; Plk1 PBD FP: -20; PLK1 inh: -9; PostGolgi ctrl: -3; EphB4 antag: -3

Results for Cc1ccc2c(CSc3nc4ccccc4c(=O)n3CCCO)cc(=O)oc2c1C ?
PostGolgi yeast: -3; HIV Rev-RRE inh: 4; Plk1 PBD FP: -28; PLK1 inh: 3; PostGolgi ctrl: 32*; EphB4 antag: 6

Results for Cc1ccc(-n2nnnc2-c2cnn(-c3cccc(F)c3)c2C(F)(F)F)cc1 ?
HIV Rev-RRE inh: 11; Plk1 PBD FP: 14; PLK1 inh: -15; EphB4 antag: -3

Results for CCCN(CCC)S(=O)(=O)c1ccc(C(=O)N2CCCc3ccccc32)cc1 ?
PostGolgi yeast: 4; HIV Rev-RRE inh: 9; Plk1 PBD FP: -16; PLK1 inh: -9; PostGolgi ctrl: 18; EphB4 antag: 2

How did O=C(Nc1ccc(Br)cc1Cl)Nn1cnnc1 do in these assays?
PostGolgi yeast: 3; HIV Rev-RRE inh: 5; Plk1 PBD FP: -6; PLK1 inh: -7; PostGolgi ctrl: 34*; EphB4 antag: 1

How did CCCCC(=O)NC(Nc1nc(C2CC2)cs1)(C(=O)OCC)C(F)(F)F (centres undefined) do in these assays?
PostGolgi yeast: -1; HIV Rev-RRE inh: 2; Plk1 PBD FP: 4; PLK1 inh: -4; PostGolgi ctrl: 36*; EphB4 antag: 6

What do the screens show for `CC1CCN(c2nc(-c3ccncc3)nc3ccccc23)CC1`?
PostGolgi yeast: 105*; HIV Rev-RRE inh: 9; Plk1 PBD FP: 2; PLK1 inh: -7; PostGolgi ctrl: 95*; EphB4 antag: -10

Results for Cc1cc2n(n1)C(c1cccs1)Nc1ccccc1-2 (centres undefined) ?
PostGolgi yeast: 2; HIV Rev-RRE inh: 2; Plk1 PBD FP: -10; PLK1 inh: -7; PostGolgi ctrl: 3; EphB4 antag: -4

How did Cc1nn(C)c(Oc2ccccc2)c1CCNS(=O)(=O)c1ccccc1 do in these assays?
PostGolgi yeast: -21; HIV Rev-RRE inh: 8; Plk1 PBD FP: -11; PLK1 inh: -17; PostGolgi ctrl: 38*; EphB4 antag: 0

How did COc1ccc(-c2[nH]ncc2-c2ccc(Cl)cc2)c(O)c1 do in these assays?
PostGolgi yeast: 15; HIV Rev-RRE inh: 11; Plk1 PBD FP: 12; PLK1 inh: 33; PostGolgi ctrl: 49*; EphB4 antag: -1

How did O=C(CSc1nnc(-c2ccc(OC(F)F)cc2)o1)NC(=O)NCc1ccco1 do in these assays?
PostGolgi yeast: 3; HIV Rev-RRE inh: 0; Plk1 PBD FP: 10; PLK1 inh: -1; PostGolgi ctrl: 1; EphB4 antag: -1

How did Cc1csc(NC(=O)CSc2ncnc3c2cnn3-c2ccccc2Cl)n1 do in these assays?
PostGolgi yeast: 1; HIV Rev-RRE inh: -2; Plk1 PBD FP: 19; PLK1 inh: -10; PostGolgi ctrl: 32*; EphB4 antag: -17

How did COCCSc1ccccc1C(=O)N1CCOCC1 do in these assays?
PostGolgi yeast: -4; HIV Rev-RRE inh: 2; Plk1 PBD FP: 4; PLK1 inh: -4; PostGolgi ctrl: -2; EphB4 antag: -1

Results for CC(=O)N1CCN(c2nnnn2-c2ccccc2)CC1 ?
PostGolgi yeast: -2; HIV Rev-RRE inh: 8; Plk1 PBD FP: 9; PLK1 inh: -8; PostGolgi ctrl: 6; EphB4 antag: -2

What do the screens show for `Cc1cc(C(=O)CSc2nc3ccc(Cl)cc3[nH]2)c(C)n1C`?
PostGolgi yeast: 55*; HIV Rev-RRE inh: 6; Plk1 PBD FP: 19; PLK1 inh: 0; PostGolgi ctrl: 84*; EphB4 antag: 1

How did CCSCCOC(=O)C1=C(C)NC(=O)NC1c1ccccc1 (centres undefined) do in these assays?
PostGolgi yeast: -5; HIV Rev-RRE inh: 8; Plk1 PBD FP: 14; PLK1 inh: 61*; PostGolgi ctrl: 13; EphB4 antag: 6

How did CC(=O)N1CCc2cc(S(=O)(=O)CCC(=O)Nc3c(C)n(C)n(-c4ccccc4)c3=O)ccc21 do in these assays?
PostGolgi yeast: -3; HIV Rev-RRE inh: -1; Plk1 PBD FP: 4; PLK1 inh: -2; PostGolgi ctrl: 9; EphB4 antag: -2

Results for O=C1c2ccccc2C(Nc2cccc(C(F)(F)F)c2)N1Cc1ccco1 (centres undefined) ?
PostGolgi yeast: -1; HIV Rev-RRE inh: 18; Plk1 PBD FP: 1; PLK1 inh: -5; PostGolgi ctrl: 32*; EphB4 antag: 3

What do the screens show for `COc1ccc(OC)c(NC(=O)CNC(=O)c2cccs2)c1`?
PostGolgi yeast: -6; HIV Rev-RRE inh: 11; Plk1 PBD FP: -11; PLK1 inh: -3; PostGolgi ctrl: -13; EphB4 antag: -1
